Data reported in ChEMBL document CHEMBL2401707, “Potentiating 1-(2-hydroxypropyl)-2-styryl-5-nitroimidazole derivatives against antibacterial agents: design, synthesis and biology analysis” (Eur J Med Chem, 2013).
≈ marks a conversion by molar mass, not a printed value.

Key:
Bacillus thuringiensis = test: Antibacterial activity against Bacillus thuringiensis assessed as survival after 24 hrs by MTT assay; type: functional, organism-based
Procedure, shortened: (§1)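 Broth microdilution in Mueller-Hinton broth. Cells grown to mid-log phase, diluted 10000-fold, and 10⁶ to 10⁷ CFU inoculated per well. Incubated 37 °C for 24 h. Drug-containing medium then added to final 40, 10, 2.5 and 0.25 µg/mL. After 12 h, MTT in PBS added; 4 h later medium discarded and formazan dissolved in DMSO. A490 read; at least three replicates.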

Escherichia coli = test: Antibacterial activity against Escherichia coli assessed as survival after 24 hrs by MTT assay; type: functional, organism-based; procedure, shortened: as §1
Bacillus subtilis = test: Antibacterial activity against Bacillus subtilis assessed as survival after 24 hrs by MTT assay; type: functional, organism-based; procedure, shortened: as §1
Pseudomonas aeruginosa = test: Antibacterial activity against Pseudomonas aeruginosa assessed as survival after 24 hrs by MTT assay; type: functional, organism-based; procedure, shortened: as §1
[1] = Cytotoxicity against human macrophages assessed as cell viability after 24 hrs by MTT assay; type: cell-based, Macrophage
Procedure, shortened: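 Human macrophages in DMEM with 10% FBS and antimycotic, 1.8×10⁴ cells/well. Exposed to 160, 40, 10, 2.5 and 0.25 µg/mL compound (added in 10% DMSO) for 24 h at 37 °C, 5% CO₂. MTT (2.5 mg/mL) added for a further 4 h, formazan dissolved in DMSO.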

[2] = Inhibition of Escherichia coli FabH overexpressed in Escherichia coli DH10B using holo-ACP as substrate after 1 min
Procedure, shortened: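 Enzyme was purified by Ni-NTA with imidazole gradient elution and stored in 20 mM Tris pH 7.6, 100 mM NaCl, 1 mM DTT, 20% glycerol. Reaction: 0.5 nM E. coli FabH, 20 mM Na₂HPO₄ pH 7.0, 0.5 mM DTT, 0.25 mM MgCl₂, 2.5 µM holo-ACP, preincubated 1 min. Started with acetyl-CoA, NADH and NADPH mix; ran 19 min. Stopped with ice-cold TCA; ³H incorporation in pellet counted by liquid scintillation. Inhibitors added from DMSO stock, final DMSO ≤2%; IC50 determined.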

[3] = Cytotoxicity against human macrophages assessed as morphological changes at 2.5 to 160 ug/mL after 24 hrs by phase contrast microscopic analysis; type: cell-based; conditions: macrophage
Procedure, shortened: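 Human macrophages exposed for 24 h to 2.5, 10, 40 and 160 µg/mL, Giemsa-stained and examined by phase contrast microscopy. Morphology compared with untreated control cells. The minimum cytotoxic concentration is the level causing a microscopically detectable alteration of normal cell morphology.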

IC50 [2] [nM]	SMILES	IC50 (Bacillus thuringiensis) [µg/mL]	IC50 (Escherichia coli) [µg/mL]	IC50 (Bacillus subtilis) [µg/mL]	IC50 (Pseudomonas aeruginosa) [µg/mL]	CC50 at 24 h [1] [nM]	Activity [3]
	CC(O)Cn1c([N+](=O)[O-])cnc1/C=C/c1ccccc1 (centres undefined)	45.6 (≈ 167 µM)	> 200	78.9 (≈ 289 µM)	28 (≈ 102 µM)	1500	
9500	COc1ccc(/C=C/c2ncc([N+](=O)[O-])n2CC(C)O)cc1 (centres undefined)	13.6 (≈ 44.8 µM)	46.1 (≈ 152 µM)	12.3 (≈ 40.6 µM)	42.8 (≈ 141 µM)	560	
	CC(O)Cn1c([N+](=O)[O-])cnc1/C=C/c1ccc(Br)cc1 (centres undefined)	56.2 (≈ 160 µM)	50.8 (≈ 144 µM)	38 (≈ 108 µM)	15.2 (≈ 43.2 µM)	550	
8900	CC(O)Cn1c([N+](=O)[O-])cnc1/C=C/c1cccc(F)c1 (centres undefined)	79.2 (≈ 272 µM)	120 (≈ 412 µM)	11.8 (≈ 40.5 µM)	15 (≈ 51.5 µM)	1030	
	CC(O)Cn1c([N+](=O)[O-])cnc1/C=C/c1ccc(Cl)cc1 (centres undefined)	52.5 (≈ 171 µM)	102 (≈ 331 µM)	79.5 (≈ 258 µM)	17.6 (≈ 57.2 µM)	980	
	CC(O)Cn1c([N+](=O)[O-])cnc1/C=C/c1ccc(F)cc1 (centres undefined)	28.1 (≈ 96.5 µM)	45.3 (≈ 156 µM)	47.1 (≈ 162 µM)	24.2 (≈ 83.1 µM)	420	
	CC(O)Cn1c([N+](=O)[O-])cnc1/C=C/c1cccc(Cl)c1 (centres undefined)	21.4 (≈ 69.5 µM)	86.7 (≈ 282 µM)	55.3 (≈ 180 µM)	35 (≈ 114 µM)	520	
	COc1ccccc1/C=C/c1ncc([N+](=O)[O-])n1CC(C)O (centres undefined)	19.1 (≈ 63 µM)	78.6 (≈ 259 µM)	10.5 (≈ 34.6 µM)	83.8 (≈ 276 µM)	480	
4600	CC(O)Cn1c([N+](=O)[O-])cnc1/C=C/c1ccc([N+](=O)[O-])cc1 (centres undefined)	11.7 (≈ 36.8 µM)	36.8 (≈ 116 µM)	32.5 (≈ 102 µM)	5.9 (≈ 18.5 µM)	410	
	COc1cccc(/C=C/c2ncc([N+](=O)[O-])n2CC(C)O)c1 (centres undefined)	56.2 (≈ 185 µM)	181 (≈ 595 µM)	25.7 (≈ 84.7 µM)	6.7 (≈ 22.1 µM)	1300	
10800	CC(O)Cn1c([N+](=O)[O-])cnc1/C=C/c1cccc(Br)c1 (centres undefined)	8.2 (≈ 23.3 µM)	45.4 (≈ 129 µM)	15.3 (≈ 43.4 µM)	30.9 (≈ 87.7 µM)	620	
	CC(O)Cn1c([N+](=O)[O-])cnc1/C=C/c1ccccc1F (centres undefined)	60.3 (≈ 207 µM)	72.7 (≈ 250 µM)	3.4 (≈ 11.7 µM)	39.4 (≈ 135 µM)	1410	
11500	CC(O)Cn1c([N+](=O)[O-])cnc1/C=C/c1ccccc1Cl (centres undefined)		56.3 (≈ 183 µM)	7.5 (≈ 24.4 µM)	15.4 (≈ 50 µM)	480	
78800	Cc1ccc(/C=C/c2ncc([N+](=O)[O-])n2CC(C)O)cc1 (centres undefined)	8.6 (≈ 29.9 µM)	111 (≈ 388 µM)	8.9 (≈ 31 µM)	22.8 (≈ 79.4 µM)	860	
	CC(O)Cn1c([N+](=O)[O-])cnc1/C=C/c1c(F)cccc1Cl (centres undefined)	6.1 (≈ 18.7 µM)	119 (≈ 365 µM)	112 (≈ 343 µM)	5.7 (≈ 17.5 µM)	710	
	CC(O)Cn1c([N+](=O)[O-])cnc1/C=C/c1ccc(Cl)cc1Cl (centres undefined)	18.8 (≈ 54.9 µM)	111 (≈ 325 µM)	58.1 (≈ 170 µM)	8.7 (≈ 25.4 µM)	810	
	CC(O)Cn1c([N+](=O)[O-])cnc1/C=C/c1ccc(N(C)C)cc1 (centres undefined)	> 200	108 (≈ 342 µM)	56.5 (≈ 179 µM)	75 (≈ 237 µM)	680	
5100	CC(O)Cn1c([N+](=O)[O-])cnc1/C=C/c1cccc([N+](=O)[O-])c1 (centres undefined)	20.6 (≈ 64.7 µM)	38.8 (≈ 122 µM)	31.1 (≈ 97.7 µM)	32.7 (≈ 103 µM)	430	
	CC(O)Cn1c([N+](=O)[O-])cnc1/C=C/c1ccccc1Br (centres undefined)	11.4 (≈ 32.4 µM)	63.6 (≈ 181 µM)	6 (≈ 17 µM)	11.1 (≈ 31.5 µM)	490	
11000	CC(O)Cn1c([N+](=O)[O-])cnc1/C=C/c1ccccc1[N+](=O)[O-] (centres undefined)	72.9 (≈ 229 µM)	40.3 (≈ 127 µM)	12.3 (≈ 38.6 µM)	7.4 (≈ 23.2 µM)	1090	Non-toxic
43200	CC(O)Cn1c([N+](=O)[O-])cnc1/C=C/c1ccc2ccccc2c1 (centres undefined)	52.2 (≈ 161 µM)	108 (≈ 335 µM)	23.5 (≈ 72.7 µM)	42.1 (≈ 130 µM)	790	
6300	NC[C@H]1O[C@H](O[C@H]2[C@H](O)[C@@H](O[C@H]3O[C@H](CO)[C@@H](O)[C@H](N)[C@H]3O)[C@H](N)C[C@@H]2N)[C@H](O)[C@@H](O)[C@@H]1O [KANAMYCIN]	9.5 (≈ 19.6 µM)	47.3 (≈ 97.6 µM)	8.9 (≈ 18.4 µM)	6.8 (≈ 14 µM)		
